Tests used:
[1] = system: Mycobacterium tuberculosis; experiment: Bactericidal activity against Mycobacterium tuberculosis in pulmonary tuberculosis patient assessed as reduction in sputum bacterial count at 25 […], po once daily measured after 3 days; assay type: functional
Procedure, shortened: (§1)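 Hospitalized treatment-naïve smear-positive patients took oral doses once daily, observed, after breakfast. Sputum was pooled over 16 h overnight at baseline, after each of the 7 dosing days, and on the night after the first standard-therapy dose. Sputum was stirred, digested with dithiothreitol for 20 min at room temperature, and diluted 10-fold. Dilutions were plated in quadruplicate on selective 7H11 agar and counted after 3-4 weeks at 37°C at 20-200 colonies. The read-out was change in log10 CFU/ml from baseline, with a count of 0 set to log 0.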

[2] = system: Mycobacterium tuberculosis; experiment: Bactericidal activity against Mycobacterium tuberculosis in pulmonary tuberculosis patient assessed as reduction in sputum bacterial count at 25 […], po once daily measured after 4 days; assay type: functional; procedure, shortened: as §1
[3] = system: Mycobacterium tuberculosis; experiment: Bactericidal activity against Mycobacterium tuberculosis in pulmonary tuberculosis patient assessed as reduction in sputum bacterial count at 25 mg/kg, po once daily measured after 5 days; assay type: functional; procedure, shortened: as §1
[4] = system: Mycobacterium tuberculosis; experiment: Bactericidal activity against Mycobacterium tuberculosis in pulmonary tuberculosis patient assessed as reduction in sputum bacterial count at 25 mg/kg, po once daily measured after 6 days; assay type: functional; procedure, shortened: as §1
[5] = system: Mycobacterium tuberculosis; experiment: Bactericidal activity against Mycobacterium tuberculosis in pulmonary tuberculosis patient assessed as reduction in sputum bacterial count at 25 mg/kg, po once daily measured after 7 days; assay type: functional; procedure, shortened: as §1
[6] = system: Mycobacterium tuberculosis; experiment: Bactericidal activity against Mycobacterium tuberculosis in pulmonary tuberculosis patient assessed as reduction in sputum bacterial count at 100 […], po once daily measured after 1 day; assay type: functional; procedure, shortened: as §1
[7] = system: Mycobacterium tuberculosis; experiment: Bactericidal activity against Mycobacterium tuberculosis in pulmonary tuberculosis patient assessed as reduction in sputum bacterial count at 100 […], po once daily measured after 2 days; assay type: functional; procedure, shortened: as §1
[8] = system: Mycobacterium tuberculosis; experiment: Bactericidal activity against Mycobacterium tuberculosis in pulmonary tuberculosis patient assessed as reduction in sputum bacterial count at 100 […], po once daily measured after 3 days; assay type: functional; procedure, shortened: as §1
[9] = system: Mycobacterium tuberculosis; experiment: Bactericidal activity against Mycobacterium tuberculosis in pulmonary tuberculosis patient assessed as reduction in sputum bacterial count at 100 […], po once daily measured after 4 days; assay type: functional; procedure, shortened: as §1
[10] = system: Mycobacterium tuberculosis; experiment: Bactericidal activity against Mycobacterium tuberculosis in pulmonary tuberculosis patient assessed as reduction in sputum bacterial count at 100 […], po once daily measured after 5 days; assay type: functional; procedure, shortened: as §1
[11] = system: Mycobacterium tuberculosis; experiment: Bactericidal activity against Mycobacterium tuberculosis in pulmonary tuberculosis patient assessed as reduction in sputum bacterial count at 100 […], po once daily measured after 6 days; assay type: functional; procedure, shortened: as §1
[12] = system: Mycobacterium tuberculosis; experiment: Bactericidal activity against Mycobacterium tuberculosis in pulmonary tuberculosis patient assessed as reduction in sputum bacterial count at 100 […], po once daily measured after 7 days; assay type: functional; procedure, shortened: as §1
[13] = system: Mycobacterium tuberculosis; experiment: Bactericidal activity against Mycobacterium tuberculosis in pulmonary tuberculosis patient assessed as reduction in sputum bacterial count at 400 […], po once daily measured after 1 day; assay type: functional; procedure, shortened: as §1
[14] = system: Mycobacterium tuberculosis; experiment: Bactericidal activity against Mycobacterium tuberculosis in pulmonary tuberculosis patient assessed as reduction in sputum bacterial count at 400 mg/kg, po once daily measured after 2 days; assay type: functional; procedure, shortened: as §1
[15] = system: Mycobacterium tuberculosis; experiment: Bactericidal activity against Mycobacterium tuberculosis in pulmonary tuberculosis patient assessed as reduction in sputum bacterial count at 400 mg/kg, po once daily measured after 3 days; assay type: functional; procedure, shortened: as §1
[16] = system: Mycobacterium tuberculosis; experiment: Bactericidal activity against Mycobacterium tuberculosis in pulmonary tuberculosis patient assessed as reduction in sputum bacterial count at 400 mg/kg, po once daily measured after 4 days; assay type: functional; procedure, shortened: as §1
[17] = system: Mycobacterium tuberculosis; experiment: Bactericidal activity against Mycobacterium tuberculosis in pulmonary tuberculosis patient assessed as reduction in sputum bacterial count at 400 mg/kg, po once daily measured after 5 days; assay type: functional; procedure, shortened: as §1
[18] = system: Mycobacterium tuberculosis; experiment: Bactericidal activity against Mycobacterium tuberculosis in pulmonary tuberculosis patient assessed as reduction in sputum bacterial count at 400 mg/kg, po once daily measured after 6 days; assay type: functional; procedure, shortened: as §1
[19] = system: Mycobacterium tuberculosis; experiment: Bactericidal activity against Mycobacterium tuberculosis in pulmonary tuberculosis patient assessed as reduction in sputum bacterial count at 400 mg/kg, po once daily measured after 7 days; assay type: functional; procedure, shortened: as §1
[20] = system: Mycobacterium tuberculosis; experiment: Bactericidal activity against Mycobacterium tuberculosis in pulmonary tuberculosis patient assessed as reduction in sputum bacterial count at 25 mg/kg, po once daily measured on day 8 after starting standard TB therapy; assay type: functional; procedure, shortened: as §1
[21] = system: Mycobacterium tuberculosis; experiment: Bactericidal activity against Mycobacterium tuberculosis in pulmonary tuberculosis patient assessed as reduction in sputum bacterial count at 100 […], po once daily measured on day 8 after starting standard TB therapy; assay type: functional; procedure, shortened: as §1
[22] = system: Mycobacterium tuberculosis; experiment: Bactericidal activity against Mycobacterium tuberculosis in pulmonary tuberculosis patient assessed as reduction in sputum bacterial count at 400 mg/kg, po once daily measured on day 8 after starting standard TB therapy; assay type: functional; procedure, shortened: as §1
[23] = Drug uptake in pulmonary tuberculosis patient at 25 mg/kg, po once daily for 7 days by liquid chromatography-MS/MS analysis; assay type: ADME, organism-based; design: dose 25 mg/kg, route oral; details: human, in vivo, read-out: Drug uptake
Procedure, shortened: (§2)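 Treatment-naïve smear-positive pulmonary TB patients, hospitalized; 7-day oral once-daily monotherapy, directly observed, within 30 min after breakfast. Heparinized plasma taken predose and 1, 2, 3, 4, 5, 6, 8, 12 and 24 h postdose on day 7, plus predose on days 5 and 6. Parent drug and N-monodesmethyl metabolite measured by validated LC-MS/MS. Noncompartmental parameters; AUC0-24 by linear trapezoidal rule.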

[24] = Drug uptake in pulmonary tuberculosis patient at 100 […], po once daily for 7 days by liquid chromatography-MS/MS analysis; assay type: ADME, organism-based; design: dose 100 mg/kg, route oral; details: human, in vivo, read-out: Drug uptake; procedure, shortened: as §2

COc1nc2ccc(Br)cc2cc1[C@@H](c1ccccc1)[C@@](O)(CCN(C)C)c1cccc2ccccc12 [BEDAQUILINE]
log10CFU/ml [1]: -0.04 | log10CFU/ml [2]: -0.22 | log10CFU/ml [3]: -0.09 | log10CFU/ml [4]: -0.06 | log10CFU/ml [5]: -0.04 | log10CFU/ml [6]: -0.11 | log10CFU/ml [7]: -0.2 | log10CFU/ml [8]: -0.37 | log10CFU/ml [9]: -0.24 | log10CFU/ml [10]: -0.13 | log10CFU/ml [11]: -0.09 | log10CFU/ml [12]: -0.26 | log10CFU/ml [13]: -0.07 | log10CFU/ml [14]: 0.04 | log10CFU/ml [15]: -0.31 | log10CFU/ml [16]: -0.22 | log10CFU/ml [17]: -0.45 | log10CFU/ml [18]: -0.46 | log10CFU/ml [19]: -0.77 | log10CFU/ml [20]: -0.46 | log10CFU/ml [21]: -0.71 | log10CFU/ml [22]: -1.14 | concentration at 168 h [23]: 104 ng/mL | concentration at 168 h [24]: 391 ng/mL

From ChEMBL document CHEMBL1275461, “Early bactericidal activity and pharmacokinetics of the diarylquinoline TMC207 in treatment of pulmonary tuberculosis” (Antimicrob Agents Chemother, 2008)
